According to PMC3992281 (Journal of neurochemistry, 2013):

B1: CHGB: purified human recombinant mature CHGB (657 residues) with carboxy-terminal … tag, expressed in E. coli (protein, UniProt P05060 21-677, looked up)
Secretogranin-1: MPVDNRNHNEGMVTRCIIEVLSNALSKSSAPPITPECRQVLKTSRKDVKDKETTENENTKFEVRLLRDPADASEAHESSSRGEAGAPGEEDIQGPTKADTEKWAEGGGHSRERADEPQWSLYPSDSQVSEEVKTRHSEKSQREDEEEEEGENYQKGERGEDSSEEKHLEEPGETQNAFLNERKQASAIKKEELVARSETHAAGHSQEKTHSREKSSQESGEETGSQENHPQESKGQPRSQEESEEGEEDATSEVDKRRTRPRHHHGRSRPDRSSQGGSLPSEEKGHPQEESEESNVSMASLGEKRDHHSTHYRASEEEPEYGEEIKGYPGVQAPEDLEWERYRGRGSEEYRAPRPQSEESWDEEDKRNYPSLELDKMAHGYGEESEEERGLEPGKGRHHRGRGGEPRAYFMSDTREEKRFLGEGHHRVQENQMDKARRHPQGAWKELDRNYLNYGEEGAPGKWQQQGDLQDTKENREEARFQDKQYSSHHTAEKRKRLGELFNPYYDPLQWKSSHFERRDNMNDNFLEGEEENELTLNEKNFFPEYNYDWWEKKPFSEDVNWGYEKRNLARVPKLDLKRQYDRVAQLDQLLHYRKKSAEFPDFYDSEEPVSTHQEAENEKDRADQTVLTEDEKKELENLAAMDLELQKIAEKFSQRG
modifications: C-terminal tag

Legend:
Format in all cases: cell-based, rat
[1] = system: nicotine-triggered uptake of 45Ca2+ in PC12 cells; assay: Nicotinic cholinergic signal transduction: 45Ca2+ uptake; conditions: nicotine 60 µM, 45Ca2+ 2 µCi/ml, 5 minutes
Summary of the method: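 PC12 cells were plated on poly-L-lysine-coated dishes 2 days ahead and rinsed every 15 min for 1 h at 37°C in secretion buffer (150 mM NaCl, 5 mM KCl, 2 mM CaCl2, 10 mM Hepes, pH 7.4). Cells were exposed to ⁴⁵Ca²⁺ with drugs in Ca²⁺-free buffer for 5 min at room temperature. Uptake was stopped with ice-cold 1 mM LaCl3, followed by lysis and scintillation counting (cpm/well). Results are mean ± SEM.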

[2] = system: nicotinic cholinergic-stimulated catecholamine release in PC12 cells; assay: Nicotine-stimulated norepinephrine secretion from PC12 cells
Summary of the method: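 PC12 cells were washed, then stimulated with nicotine (60 µM) in secretion medium in the presence of graded concentrations of the CHGB-derived test peptide. Maximal effect was taken at 10 µM peptide. Human CHGA[352–372] served as the positive control. Norepinephrine release was measured and each experiment was repeated 3 times.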

[3] = system: membrane depolarization-stimulated catecholamine release in PC12 cells; assay: KCl; conditions: KCl 55 mM, CHGB full-length or plasmin-digested, repeated 3 times
Summary of the method: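 Rat PC12 cells (passage 10–25) grown in high-glucose DMEM with 10% horse serum and 5% FBS at 37°C in 6% CO2. After washing, cells were stimulated with KCl (55 mM) in secretion medium, with recombinant human CHGB (3.0 µM), either full-length or pre-digested with plasmin (10 µM CHGB, 2 µM plasmin, Tris-Cl pH 8.0, 150 mM NaCl, 1 hr). Three experiments.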

| Molecule | inhibition of nicotine-stimulated uptake of 45Ca2+ [1] | efficacy (maximal effect), inhibition of nicotinic cholinergic secretion ([2]; nicotine 60 µM, at 10 µM peptide) | IC50 ([2]; read-out: potency (IC50) to inhibit nicotinic cholinergic-stimulated catecholamine secretion, nicotine 60 µM, repeated 3 times) [nM] | reduction of membrane depolarization-stimulated catecholamine release [3] |
| --- | --- | --- | --- | --- |
| catestatin | ~ 82% | ~ 100% | 450 | – |
| B1 | – | – | – | ~ 23% |
